Consider 21 molecules from ChEMBL document CHEMBL4400565, “Discovery of Irreversible p97 Inhibitors” (J Med Chem, 2019).

Data set [1] concerns the target T1, Transitional endoplasmic reticulum ATPase (Homo sapiens, UniProt P55072). The data set can be described thus: Irreversible inhibition of p97 ATPase activity in human HEK293T cells based Ubv-GFP cells assessed as increase Ub-v-GFP accumulation at 2 uM incubated for 4 hrs by Western blot analysis. The data set is classed as cell-based. In a few lines:
(§1)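 Ub-v-GFP reporter cells (HEK293T-based, 3 × 10⁵) seeded on poly-D-lysine-coated wells and grown overnight. Inhibitor added at 2 μM and kept 4 h at 37 °C (scheme A), or removed after 1 h, cells washed once with PBS, then 3 h in drug-free medium (scheme B). Whole-cell Laemmli extracts immunoblotted for Ub-v-GFP, with anti-p97 as loading control.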
Target sequence in this assay (P55072 2-806 limits assumed): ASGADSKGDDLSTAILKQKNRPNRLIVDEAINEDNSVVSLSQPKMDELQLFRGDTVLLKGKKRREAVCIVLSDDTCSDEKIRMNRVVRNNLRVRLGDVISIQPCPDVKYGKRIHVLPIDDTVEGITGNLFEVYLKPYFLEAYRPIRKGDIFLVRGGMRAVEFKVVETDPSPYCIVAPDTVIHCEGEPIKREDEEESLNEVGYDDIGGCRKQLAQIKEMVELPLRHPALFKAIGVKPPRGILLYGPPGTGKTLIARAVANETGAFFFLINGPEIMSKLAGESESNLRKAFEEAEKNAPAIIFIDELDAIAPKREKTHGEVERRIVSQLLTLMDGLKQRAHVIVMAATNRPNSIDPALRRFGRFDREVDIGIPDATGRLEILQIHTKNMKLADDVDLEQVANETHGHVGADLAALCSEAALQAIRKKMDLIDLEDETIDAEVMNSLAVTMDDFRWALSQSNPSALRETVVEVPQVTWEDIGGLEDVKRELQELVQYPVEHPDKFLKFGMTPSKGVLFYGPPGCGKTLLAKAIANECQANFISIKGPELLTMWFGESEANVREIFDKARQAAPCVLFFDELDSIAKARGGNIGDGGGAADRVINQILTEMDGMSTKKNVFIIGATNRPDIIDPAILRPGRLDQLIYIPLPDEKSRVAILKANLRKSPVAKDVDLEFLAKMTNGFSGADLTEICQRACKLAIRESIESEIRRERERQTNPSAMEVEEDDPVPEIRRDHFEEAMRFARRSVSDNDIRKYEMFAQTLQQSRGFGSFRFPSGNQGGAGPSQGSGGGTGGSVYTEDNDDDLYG
A general note: Immunoblotting shows a protein as a band on a membrane.

Data set [2] concerns the target T1, Transitional endoplasmic reticulum ATPase. The experiment in a line: Inhibition of p97 ATPase activity in human HEK293T cells based Ubv-GFP cells assessed as increase Ub-v-GFP accumulation at 2 uM after 4 hrs by Western blot analysis. The data set is classed as cell-based. An outline of the steps: as §1
Target sequence in this assay (P55072 2-806 limits assumed): as above
A short description of data set [3]: GSH reactivity in PBS buffer assessed as GSH adduct formation at 1 uM after presence of GSH by LC-MS/MS analysis. The data set is classed as physicochemical. In a few lines: (§2)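 Compound at 1 μM incubated at 37 °C with 5 mM GSH plus a stable internal standard in 0.1 M potassium phosphate, pH 7.4, 10% acetonitrile. Reaction started by GSH addition. GSH conjugate formation checked at the end of incubation.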

For the next data set, the system named is MIA PaCa-2. The data set can be described thus: Antiproliferative activity against human MIAPaCa2 cells. The data set is classed as functional, cell-based.
Data set [4] is described as follows: GSH reactivity in PBS buffer assessed as half life at 1 uM after presence of GSH by LC-MS/MS analysis. The data set is classed as physicochemical. The conditions noted are these: PBS buffer with GSH. In a few lines:
as §2

Data set [5] has as its target T1, Transitional endoplasmic reticulum ATPase. The experiment in a line: Inhibition of His-tagged p97 (unknown origin) in presence of ATP and PNP by UV-transparent microplate assay. The conditions noted are these: read-out: Ki(app).
Target sequence in this assay (P55072 whole entry): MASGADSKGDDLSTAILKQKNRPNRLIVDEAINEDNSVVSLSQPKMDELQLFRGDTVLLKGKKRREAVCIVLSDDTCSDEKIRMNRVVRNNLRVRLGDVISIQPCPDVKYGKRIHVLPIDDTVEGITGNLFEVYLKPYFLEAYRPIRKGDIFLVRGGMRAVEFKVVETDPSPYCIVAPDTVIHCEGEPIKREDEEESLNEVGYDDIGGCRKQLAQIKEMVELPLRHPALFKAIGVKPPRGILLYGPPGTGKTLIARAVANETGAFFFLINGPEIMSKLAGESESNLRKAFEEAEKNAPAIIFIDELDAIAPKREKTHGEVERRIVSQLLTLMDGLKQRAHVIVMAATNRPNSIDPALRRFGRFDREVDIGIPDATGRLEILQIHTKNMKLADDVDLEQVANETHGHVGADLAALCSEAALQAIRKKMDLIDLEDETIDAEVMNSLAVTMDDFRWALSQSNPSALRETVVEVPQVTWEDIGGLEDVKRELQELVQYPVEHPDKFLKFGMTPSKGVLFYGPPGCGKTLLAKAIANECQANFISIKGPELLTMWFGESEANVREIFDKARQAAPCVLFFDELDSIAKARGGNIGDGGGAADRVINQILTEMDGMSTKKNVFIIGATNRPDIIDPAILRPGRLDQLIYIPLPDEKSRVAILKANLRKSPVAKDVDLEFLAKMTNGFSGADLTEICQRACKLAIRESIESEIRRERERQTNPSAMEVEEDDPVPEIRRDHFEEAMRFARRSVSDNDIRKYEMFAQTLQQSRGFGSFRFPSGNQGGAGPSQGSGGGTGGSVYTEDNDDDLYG
Data set [6] concerns Proteasome. The experiment in a line: Irreversible inhibition of proteasome in human HEK293T cells based Ubv-GFP cells assessed as increase Ub-v-GFP accumulation at 20 uM incubated for 1 hr followed by culturing in drug-free medium for additional 3 hrs by Western blot analysis.
Data set [7] concerns Proteasome. The experiment in a line: Irreversible inhibition of proteasome in human HEK293T cells based Ubv-GFP cells assessed as increase Ub-v-GFP accumulation at 20 uM after 4 hrs by Western blot analysis. In a few lines: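 Ub-v-GFP reporter cells (HEK293T-based, stably expressing this short-lived proteasome substrate) seeded at 3 × 10⁵ per well on poly-D-lysine, grown overnight, then exposed to MG132 for 4 h at 37 °C. Whole-cell extracts in Laemmli buffer were run on SDS-PAGE and immunoblotted for Ub-v-GFP, with anti-p97 as loading control.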

The target of data set [8] is T1, Transitional endoplasmic reticulum ATPase. The experiment in a line: Irreversible inhibition of His-tagged p97 (unknown origin) using PNP as substrate assessed as activity recovered at 780 nM after 2 hrs by dialysis relative to control. The arrangement: scale not given: the % may be the effect or the level left.
Target sequence in this assay (P55072 2-806 limits assumed): as the sequence (P55072 2-806 limits assumed) above
Data set [9] shares this target. The experiment in a line: Irreversible inhibition of p97 in human A373 cells co-expressing US11 and HA-tagged MCH class 1 heavy chain H2A assessed as MHC class 1 heavy chain degradation at 2 uM incubated for 1 hr followed by further incubation in drug-free medium in presence of cycloheximide by Western blot analysis.
Target sequence in this assay (P55072 2-806 limits assumed): as above
Data set [10] has as its system Proteasome. The data set can be described thus: Inhibition of proteasome in human HEK293T cells stably expressing YFP delSS TCRalpha assessed as reduction in deltaSS TCRalpha-YFP degradation at 2 uM MG132 incubated overnight by Western blot analysis.
For a further data set, the species on record is Homo sapiens. The data set can be described thus: Irreversible inhibition of His-tagged p97 delta N mutant (unknown origin) using PNP as substrate assessed as activity recovered at 780 nM after 2 hrs by dialysis relative to control. The arrangement: scale not given: the % may be the effect or the level left.
Data set [11] addresses T1, Transitional endoplasmic reticulum ATPase. The experiment in a line: Inhibition of p97 in human A373 cells co-expressing US11 and HA-tagged MCH class 1 heavy chain H2A assessed as MHC class 1 heavy chain accumulation at 2 uM after 1 hr by Western blot analysis. The data set is classed as cell-based.
Target sequence in this assay (P55072 2-806 limits assumed): as above
Data set [12] has the same target. The experiment in a line: Noncompetitive inhibition of p97 (unknown origin) using increasing concentration of ATP preincubated for 10 mins followed by ATP addition and measured after 2 hrs by UV-based two-step endpoint assay.
Target sequence in this assay (P55072 2-806 limits assumed): as above
Data set [13] has the same target. The experiment in a line: Irreversible inhibition of p97 ATPase activity in human HEK293T cells based Ubv-GFP cells assessed as increase Ub-v-GFP accumulation at 2 uM incubated for 1 hr followed by culturing in drug-free medium for additional 3 hrs by Western blot analysis. The data set is classed as cell-based. An outline of the steps:
as §1

For data set [14], the system named is Transitional endoplasmic reticulum ATPase (Homo sapiens), P55072 [UNDEFINED MUTATION]. The experiment in a line: Irreversible inhibition of His-tagged p97 C552A mutant (unknown origin) using PNP as substrate assessed as activity recovered at 780 nM after 2 hrs by dialysis relative to control. The arrangement: scale not given: the % may be the effect or the level left.
Sequence of Transitional endoplasmic reticulum ATPase (Homo sapiens), P55072 [UNDEFINED MUTATION] (P55072 whole entry, looked up, stated change not applied): as the sequence (P55072 whole entry) above

Data set [15] deals with T1, Transitional endoplasmic reticulum ATPase. The experiment in a line: Reversible inhibition of p97 in human A373 cells co-expressing US11 and HA-tagged MCH class 1 heavy chain H2A assessed as half life for MHC class 1 heavy chain degradation at 2 uM incubated for 1 hr followed by further incubation in drug-free medium in presence of cycloheximide by Western blot analysis. The data set is classed as cell-based. In a few lines: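 They were then moved to inhibitor-free medium containing cycloheximide (50 μg/mL) and sampled at set time points. Lysates were immunoblotted for heavy chain turnover.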

For data set [16] the target is unchanged. The experiment in a line: Reversible inhibition of His-tagged p97 (unknown origin) using PNP as substrate assessed as activity recovered at 3200 nM after 2 hrs by dialysis relative to control. Also noted: scale not given: the % may be the effect or the level left.
The subject of data set [17] is Transitional endoplasmic reticulum ATPase (Homo sapiens), P55072 [UNDEFINED MUTATION]. The data set can be described thus: Reversible inhibition of His-tagged p97 C552A mutant (unknown origin) using PNP as substrate assessed as activity recovered at 3200 nM after 2 hrs by dialysis relative to control. The arrangement: scale not given: the % may be the effect or the level left.

Data set [18] concerns Proteasome. The experiment in a line: Inhibition of proteasome in human HEK293T cells based Ubv-GFP cells assessed as increase Ub-v-GFP accumulation at 20 uM after 4 hrs by Western blot analysis.
In data set [19] the test system is Proteasome. The data set can be described thus: Inhibition of proteasome in human HEK293T cells stably expressing YFP delSS TCRalpha assessed as reduction in deltaSS TCRalpha-YFP degradation at 10 uM MG132 incubated overnight by Western blot analysis.
The test system of data set [20] is Proteasome. The data set can be described thus: Irreversible inhibition of proteasome in human A373 cells co-expressing US11 and HA-tagged MCH class 1 heavy chain H2A assessed as MHC class 1 heavy chain degradation at 20 uM incubated for 1 hr followed by further incubation in drug-free medium in presence of cycloheximide by Western blot analysis.

Calls of active or inactive are those of the source. The rule behind the calls is not given here. Where a SMILES comes first, the peptide text is derived from it. [ ]: non-standard residue; d: D form. The star is where a group is joined. Nva = CCC[C@H](N)C(=O)O; Cbz = O=C(OCc1ccccc1)*

For `CC#CCNC(=O)c1cccc2c1cc(C)n2-c1nc2c(c(NCc3ccccc3)n1)CCCC2`, the inhibition entry in data set [1] and in data set [2] was “Active” throughout. Also, the Activity result in [3] was “Not Active”. Besides, the EC50 (commonly the concentration that produces a half-maximal response) with MIA PaCa-2 was 723 nM. Also, in [4], the half-life (commonly the time in which the quantity being followed falls by half) at 1 µM is above 24 h. Moreover, the Ki in [5] is 37.3 nM.
In the case of `CCC[C@@H](C=O)NC(=O)[C@H](CC(C)C)NC(=O)[C@H](CC(C)C)NC(=O)OCc1ccccc1` (Cbz-Leu-Leu-[Nva]-aldehyde), the inhibition result with Proteasome [6] and with Proteasome [7] was “Active” in each case.
For `CC#CC(=O)Nc1cccc2c1cc(C)n2-c1nc2c(c(NCc3ccccc3)n1)CCCC2`, the inhibition result in data set [1], in data set [2], in data set [9], in [11], in [12] and in data set [13] was “Active” in each case. The Activity in data set [8] was found to be 3%; in the data set listed under Homo sapiens, 0%; in data set [14], 6%. For the same molecule, in the data set on Proteasome [10], the inhibition entry is “inactive”. In the data set with MIA PaCa-2, this molecule yielded an EC50 of 436 nM. Further, the Ki in [5] worked out at 33.2 nM.
With `CC#CCNC(=O)c1cccc2c1cc(C)n2-c1nc2c(c(NCc3ccccc3)n1)COCC2`, the inhibition result in data set [1] and in data set [2] was “Active” each time. Also, in data set [3], the Activity result is reported as “Not Active”. Besides, the EC50 in the data set on MIA PaCa-2 worked out at 524 nM. Besides, the half-life at 1 µM in data set [4] was above 24 h. The Ki in data set [5] was found to be 42.4 nM.
`Cc1cc2c(C(=O)NCCC#N)cccc2n1-c1nc2c(c(NCc3ccccc3)n1)CCCC2`: in data set [2], the inhibition entry was “Active”. In the data set on MIA PaCa-2, this molecule returned an EC50 of 517 nM. Moreover, in [5], the Ki is 24.1 nM.
`C#CC(=O)Nc1cccc2c1cc(C)n2-c1nc2c(c(NCc3ccccc3)n1)COCC2` displayed an EC50 with MIA PaCa-2 of 78.7 nM. Also, the Ki in data set [5] was 32.8 nM.
Take `Cc1cc(OCc2nnc(SC3CCCC3)n2-c2cccnc2)ccc1-c1ccc(S(C)(=O)=O)cc1`: the inhibition entry in the data set with Proteasome [10] was “inactive”. In addition, the inhibition entry in data set [11] is “Active”. For the same molecule, the T1/2 in data set [15] is below 1 h.
With `C#CC(=O)Nc1cccc2c1cc(C)n2-c1nc2c(c(NCc3ccccc3)n1)CCCC2`, the EC50 in the data set with MIA PaCa-2 was 131 nM. For the same molecule, the Ki in data set [5] stood at 37.9 nM.
For the molecule `COc1cccc2c(NCc3ccccc3)nc(-n3c(N)nc4ccccc43)nc12`, the Activity worked out at 82% in data set [16] and 100% in data set [17].
Turning to `Cc1cc2c(C(=O)NCC#N)cccc2n1-c1nc2c(c(NCc3ccccc3)n1)CCCC2`, in data set [2], the inhibition entry was “Active”. For the same molecule, it took 468 nM to reach a half-maximal effect with MIA PaCa-2 (EC50). For the same molecule, in [5], the Ki was 28.1 nM.
In the same order, the values of `C#CCCNC(=O)c1cccc2c1cc(C)n2-c1nc2c(c(NCc3ccccc3)n1)CCCC2` are “Active”, 1410 nM and 24.5 nM.
As for `C#CCNC(=O)c1cccc2c1cc(C)n2-c1nc2c(c(NCc3ccccc3)n1)COCC2`, the inhibition result in data set [1] and in data set [2] was “Active” each time. Further, in the data set with MIA PaCa-2, the EC50 was determined as 1080 nM. For the same molecule, the Ki in data set [5] was 18.6 nM.
For `CCCC#CC(=O)Nc1cccc2c1cc(C)n2-c1nc2c(c(NCc3ccccc3)n1)CCCC2`, the inhibition entry in data set [2] was “Active”. The half-maximal effective concentration (EC50) in the data set with MIA PaCa-2 stood at 1570 nM. In addition, in data set [5], the Ki came out at 26.9 nM.
For `Cc1cc2c(C(N)=O)cccc2n1-c1nc2c(c(NCc3ccccc3)n1)CCCC2` the same measures were “Active”, 128 nM and 28.6 nM.
For the molecule `CC(C)C[C@@H](C=O)NC(=O)[C@H](CC(C)C)NC(=O)[C@H](CC(C)C)NC(=O)OCc1ccccc1` (Cbz-Leu-Leu-Leu-aldehyde), the inhibition result in the data set with Proteasome [18], in the data set with Proteasome [19] and in the data set with Proteasome [20] was “Active” in each case.
Take `C=CC(=O)Nc1cccc2c1cc(C)n2-c1nc2c(c(NCc3ccccc3)n1)COCC2`: the EC50 with MIA PaCa-2 stood at 880 nM. The Ki in data set [5] worked out at 26.6 nM.
For `CC#CC(=O)Nc1cccc2c1cc(C)n2-c1nc2c(c(NCc3ccccc3)n1)COCC2` the same measures were 600 nM and 32.3 nM.
With `CCC#CC(=O)Nc1cccc2c1cc(C)n2-c1nc2c(c(NCc3ccccc3)n1)CCCC2`, in data set [2], the inhibition result was “Active”. The same molecule came in with an EC50 in the data set with MIA PaCa-2 of 463 nM. The Ki in data set [5] amounted to 43 nM.
In the case of `CCC(=O)Nc1cccc2c1cc(C)n2-c1nc2c(c(NCc3ccccc3)n1)CCCC2`, the inhibition entry in [2] was “Active”. In addition, in the data set on MIA PaCa-2, the midpoint of the response, the EC50, lay at 1010 nM. Besides, in data set [5], the Ki worked out at 20.8 nM.
Turning to `CCCNC(=O)c1cccc2c1cc(C)n2-c1nc2c(c(NCc3ccccc3)n1)CCCC2`, in the data set on MIA PaCa-2, the EC50 worked out at 608 nM. Further, the Ki in data set [5] was determined as 40.8 nM.
On to `C#CCNC(=O)c1cccc2c1cc(C)n2-c1nc2c(c(NCc3ccccc3)n1)CCCC2`, for which the inhibition entry in data set [1] and in [2] was “Active” each time. In the data set with MIA PaCa-2, it took 470 nM to reach a half-maximal effect (EC50). Moreover, the Ki in data set [5] turned out to be 30.6 nM.
